Assay results taken from PubChem BioAssay.
The list shows a part of the results. Activity calls are given as the source filed them.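 How the source made its calls: active means mean activation of the triplicate above a set limit carried over from the primary screen, none filed active; inactive means the rest.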

These compounds were tested against Oxysterols receptor LXR-beta (Homo sapiens) (UniProt P55055) (assay: LXR agonists, Gal4 luciferase reporter, confirmation, counter-screen for hgDAF-12 agonist project, cell-based, luminescence, HEK293, H. glycines campaign (AID 743051)). Settings: 24 h, at 6.8 µM, active compounds read high.
Oxysterols receptor LXR-beta (Homo sapiens), sequence (P55055 whole entry, looked up, the tested form may be a part): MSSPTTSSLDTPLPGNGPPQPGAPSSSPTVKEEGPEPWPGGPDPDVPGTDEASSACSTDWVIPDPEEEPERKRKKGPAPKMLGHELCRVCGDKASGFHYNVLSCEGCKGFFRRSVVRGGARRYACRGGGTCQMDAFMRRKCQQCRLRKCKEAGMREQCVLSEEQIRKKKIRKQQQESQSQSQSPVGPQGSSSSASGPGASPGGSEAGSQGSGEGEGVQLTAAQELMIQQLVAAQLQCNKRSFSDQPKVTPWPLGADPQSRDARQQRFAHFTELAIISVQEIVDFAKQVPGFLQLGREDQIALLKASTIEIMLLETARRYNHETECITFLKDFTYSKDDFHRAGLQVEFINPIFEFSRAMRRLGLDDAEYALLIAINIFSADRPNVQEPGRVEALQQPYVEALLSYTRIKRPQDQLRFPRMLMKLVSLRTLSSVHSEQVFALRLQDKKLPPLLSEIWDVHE
In short: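 System: Gal4-LXR luciferase reporter HEK293 cells / Compound: single nominal test compound dose of 6.8 µM / Times: 24 h exposure, 37 °C / Technique: One-Glo luminescence after 15 min / Read-out basis: % activation versus DMSO and positive controls / Benchmarks: DMSO low control, 0.68% final / Replication: n 3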

Q: O=C(Nc1ccc2oc(-c3ccccc3F)nc2c1)c1ccco1 was tested. Which activation did it give?
A: 0.57% (inactive)

Q: O=C(Nc1ccc2c(c1)CCC2)c1ccc(Br)s1 was tested. Which activation did it give?
A: 1.14% (inactive)

Q: With Cc1ccccc1Nc1nc(N)nc(CSc2ccccc2)n1 as the compound, how does the activation read?
A: 0.84% (inactive)

Q: How did the activation turn out when Cc1ccc(NC(=O)c2csc3c2CCCC3)cc1 was run?
A: 0.8% (inactive)

Q: For Cc1cccc(NC(=O)Nc2ccc3c(c2)OCO3)n1, which activation is on record?
A: 0.79% (inactive)

Q: Which activation does the source give for CC(=O)Nc1cccc(-c2csc(Nc3cccc(C)n3)n2)c1 here?
A: 1.17% (inactive)

Q: For c1ccc(Nc2nc(-c3ccncc3)cs2)nc1, which activation is on record?
A: 0.86% (inactive)

Q: With Cc1nn(-c2ccc([N+](=O)[O-])cc2)c(N)c1-c1ccccc1 as the compound, how does the activation read?
A: 0.83% (inactive)

Q: With COc1ccc(-c2csc(-c3cccs3)n2)cc1OC as the compound, how does the activation read?
A: 0.79% (inactive)

Q: Cc1cc(Cl)ccc1OCc1nc(-c2ccncc2)no1 was tested. Which activation did it give?
A: 0.57% (inactive)

Q: Which activation does the source give for COc1ccc2nc(SCc3ccccc3)nc(C)c2c1 here?
A: 1% (inactive)

Q: With Clc1ccc(Nc2nc(-c3cccs3)cs2)nc1 as the compound, how does the activation read?
A: 0.65% (inactive)

Q: CCc1ccc(NC2Nc3cc(C)nn3S2)cc1 (centres undefined) was tested. Which activation did it give?
A: 0.76% (inactive)

Q: Which activation does the source give for O=C(NCCCn1ccnc1)c1cc(-c2ccccc2)on1 here?
A: 0.27% (inactive)
